The text below walks through data of ChEMBL document CHEMBL1137359, “Potent and orally bioavailable 8-bicyclo[2.2.2]octylxanthines as adenosine A1 receptor antagonists” (J Med Chem, 2006).

A short description of data set [1]: Half life in Sprague-Dawley rat at 1 mg/kg, po. Format: ADME, organism-based. Further details: dose 1 mg/kg, route oral. As to conditions: in vivo. The procedure, abridged:
(§1)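 Pharmacokinetics after one oral dose in male Sprague-Dawley rats (1 mg/kg, or 2 mg dose), beagle dogs and cynomolgus monkeys (1 mg/kg). Bioavailability, half-life, clearance and volume of distribution reported as mean ± variation.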

A short description of data set [2]: Aqueous solubility of the compound. Format: physicochemical. As to conditions: water. In short, it runs like this:
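Solubility of each compound measured in sterile water for injection, 0.9% saline, 5% dextrose in water, ethanol and octanol; values in mg/mL from duplicate determinations per solvent, individual values varying <5%.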

In data set [3] the target is T1, Adenosine receptor A3 (Homo sapiens) (UniProt P0DMS8).
T1 sequence (whole entry): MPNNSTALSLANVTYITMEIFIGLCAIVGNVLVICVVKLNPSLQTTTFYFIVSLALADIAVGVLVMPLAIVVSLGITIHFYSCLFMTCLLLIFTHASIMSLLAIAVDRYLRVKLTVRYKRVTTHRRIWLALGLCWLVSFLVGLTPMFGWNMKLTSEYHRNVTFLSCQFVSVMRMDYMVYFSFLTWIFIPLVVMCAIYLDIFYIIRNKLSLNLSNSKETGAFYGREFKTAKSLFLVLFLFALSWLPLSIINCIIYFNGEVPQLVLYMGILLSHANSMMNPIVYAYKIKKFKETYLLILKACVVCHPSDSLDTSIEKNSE
Description: Displacement of [125I]ABA from human adenosine A3 receptor expressed in HEK cells relative to control. Format: cell-based. As to conditions: HEK293. Further details: concentration or dose not given beside the values. The procedure, abridged:
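Single-point screen at 1 µM antagonist, run in duplicate, on transfected-cell membranes: CHO-K1 (hA1), HEK (hA2A, hA2B, hA3). 2 h at room temperature in 50 mM HEPES pH 7.4, 1 mM EDTA, 5 mM MgCl2, 1 U/mL adenosine deaminase; 5% DMSO except hA3. Nonspecific binding with 50 µM XAC, or 10 µM BW-1433 for hA3. Result is % radioligand bound relative to control.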

Data set [4] in a line: Oral bioavailability in Sprague-Dawley rat at 1 mg/kg, po. As to conditions: in vivo. Format: ADME, organism-based. In short, it runs like this: as §1
Data set [5] deals with T2, Adenosine receptor A1 (Homo sapiens, UniProt P30542).
T2 sequence (P30542 whole entry): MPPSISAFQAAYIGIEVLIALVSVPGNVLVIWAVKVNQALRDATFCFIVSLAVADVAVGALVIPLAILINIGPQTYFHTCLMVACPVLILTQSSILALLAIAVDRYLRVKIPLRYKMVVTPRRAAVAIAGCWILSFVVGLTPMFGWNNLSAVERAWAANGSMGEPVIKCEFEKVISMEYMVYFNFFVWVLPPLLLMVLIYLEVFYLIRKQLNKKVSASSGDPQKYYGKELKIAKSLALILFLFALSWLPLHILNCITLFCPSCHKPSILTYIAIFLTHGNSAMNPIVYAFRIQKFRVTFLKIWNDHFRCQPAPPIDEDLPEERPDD
In words: Displacement of [125I]ABA from human adenosine A1 receptor expressed in CHOK1 cells. Format: cell-based, CHO-K1. In short, it runs like this:
(§2)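 Membranes from stably transfected CHO-K1 (hA1) or HEK (hA2A, hA2B, hA3) cells, 2 h at room temperature in 50 mM HEPES pH 7.4, 1 mM EDTA, 5 mM MgCl2, 1 U/mL adenosine deaminase. 5% DMSO final except hA3. Full curves 10^-11–10^-5 M, seven concentrations, four determinations each. Filtration, γ-counting, Ki derived.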

The target of the next data set is T3, Adenosine receptor A2b (Homo sapiens, UniProt P29275).
T3 sequence (P29275 whole entry): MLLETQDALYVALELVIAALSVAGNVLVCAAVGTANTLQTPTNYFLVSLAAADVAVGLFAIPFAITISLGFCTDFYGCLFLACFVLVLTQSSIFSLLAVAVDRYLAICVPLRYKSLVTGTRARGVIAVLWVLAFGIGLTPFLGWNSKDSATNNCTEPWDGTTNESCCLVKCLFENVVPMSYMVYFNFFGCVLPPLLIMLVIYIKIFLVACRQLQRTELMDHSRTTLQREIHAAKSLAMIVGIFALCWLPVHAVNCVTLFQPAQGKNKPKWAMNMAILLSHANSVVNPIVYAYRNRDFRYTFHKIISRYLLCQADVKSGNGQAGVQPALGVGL
Description: Displacement of [125I]3-(4-aminobenzyl)-8-phenyloxyacetate-1-propyl-xanthine from human adenosine A2B receptor expressed in HEK cells. Format: cell-based, HEK293. The procedure, abridged:
as §2

The nature of data set [6]: Clearance in Sprague-Dawley rat at 1 mg/kg, po. Format: ADME, organism-based. Details: dose 1 mg/kg, route oral. As to conditions: in vivo. The procedure, abridged:
as §1

In data set [7] the target is T4, Adenosine receptor A1 (Rattus norvegicus, UniProt P25099).
T4 sequence (P25099 whole entry): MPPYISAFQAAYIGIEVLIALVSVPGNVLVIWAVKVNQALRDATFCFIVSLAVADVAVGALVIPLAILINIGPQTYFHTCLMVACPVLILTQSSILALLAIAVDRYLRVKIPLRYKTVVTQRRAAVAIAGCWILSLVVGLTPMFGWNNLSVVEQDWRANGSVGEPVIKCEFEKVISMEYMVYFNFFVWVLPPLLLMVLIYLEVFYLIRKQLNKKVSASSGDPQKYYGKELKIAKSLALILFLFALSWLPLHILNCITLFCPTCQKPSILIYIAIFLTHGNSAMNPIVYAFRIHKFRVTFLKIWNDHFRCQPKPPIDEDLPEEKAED
In words: Displacement of [3H]CPX from rat brain cortex adenosine A1 receptor. In short, it runs like this:
(§3)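 Crude membranes (10-20 µg protein) from rat brain cortex (A1, 2 nM 3H-CPX) or striatum (A2A, 0.5-1.2 nM 3H-ZM241385) incubated 90 min at room temperature in 50 mM Tris-HCl pH 7.4 with 2 U/mL adenosine deaminase. Stopped with ice-cold buffer, then vacuum filtration and scintillation counting. Ki from concentration-response displacement.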

Data set [8] deals with Adenosine receptor A2a (Rattus norvegicus) (UniProt P30543). Description: Displacement of [3H]ZM241385 from rat brain striatum adenosine A2A receptor relative to control.
Chain of Adenosine receptor A2a (Rattus norvegicus) (P30543 whole entry): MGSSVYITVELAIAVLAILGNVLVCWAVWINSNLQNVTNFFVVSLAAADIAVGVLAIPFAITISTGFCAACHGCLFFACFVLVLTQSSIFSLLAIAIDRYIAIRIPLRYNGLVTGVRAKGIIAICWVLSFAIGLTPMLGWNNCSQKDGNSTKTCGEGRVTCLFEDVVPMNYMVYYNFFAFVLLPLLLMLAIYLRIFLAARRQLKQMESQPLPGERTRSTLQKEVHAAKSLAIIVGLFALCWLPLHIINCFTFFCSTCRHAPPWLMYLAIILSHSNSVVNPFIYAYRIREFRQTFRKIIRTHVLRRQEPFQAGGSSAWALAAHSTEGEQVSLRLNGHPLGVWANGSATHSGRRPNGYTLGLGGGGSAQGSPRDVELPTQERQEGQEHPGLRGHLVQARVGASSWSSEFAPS
For another data set, the target named is Adenosine receptor A2a (Rattus norvegicus, UniProt P30543). Description: Displacement of [3H]ZM-241385 from rat brain striatum adenosine A2A receptor. The procedure, abridged: as §3
Chain of Adenosine receptor A2a (P30543 whole entry): as above

Structures are written as SMILES. ≈ marks a conversion by molar mass, not a printed value.

Compound `CCCn1c(=O)c2nc([C@]34CC[C@](CCCC(=O)O)(CC3)CC4)[nH]c2n(CCC)c1=O` showed a half-life in data set [1] of 2.04 h. In data set [2], this compound gave a solubility of 500 µg/mL (≈ 1160 µM). Besides, the Activity came to 26% in [3] and 50% in [8]. This compound also registered a bioavailability in data set [4] of 48%. Besides, the Ki at Adenosine receptor A1 [5] turned out to be 29 nM; on Adenosine receptor A2b, 127 nM; on Adenosine receptor A1 [7], 4 nM. In data set [6], this compound had a CL/F of 7.1 mL/min/kg.

On to `CCCn1c(=O)c2nc([C@]34CC[C@](CC(=O)O)(CC3)CC4)[nH]c2n(CCC)c1=O`, for which the values for the Ki on Adenosine receptor A2a and at Adenosine receptor A1 [7] were 8960 nM and 22.5 nM, respectively.
